High-throughput results deposited in PubChem BioAssay by several laboratories.
The list is not random: actives were taken first. Their share in the collection is about 4.1%.
MPTP block = mitochondrial permeability transition pore inhibitors, primary screen, biochemical, isolated mouse mitochondria, absorbance. 1.4% of 360,000 active. inhibition, % at 10 µM. Ca2+ swelling absorbance, 30 min;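 active means inhibition of 50% or more, scaled per plate between neutral and stimulator controls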
ATG4B inhibitor = ATG4B protease inhibitors, primary screen, biochemical, fluorescence, uHTS. ATG4B cleavage of LC3-PLA2, NBD-HPC fluorescence, 1 h. inhibition, % at 8.33 µM. Cysteine protease ATG4B (Homo sapiens), Q9Y4P1. 0.51% of 340,000 active; in the data active means inhibition above about 40%
MC4R antagonist = MC4R antagonists of cAMP signaling, primary screen, cell-based, TR-FRET, antagonist arm of biased-ligand search; AID 540295, 2011; inhibition, % at 6.5 µM; MC4R-expressing cells, MTII-stimulated cAMP, LANCE TR-FRET; 0.48% of 360,000 active; Melanocortin receptor 4 (Homo sapiens), P32245;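 active means inhibition above its plate's cutoff, the mean of tested wells on that plate plus 3 SD, cut at about 29% in these data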
Target sequence (P32245 whole entry, looked up): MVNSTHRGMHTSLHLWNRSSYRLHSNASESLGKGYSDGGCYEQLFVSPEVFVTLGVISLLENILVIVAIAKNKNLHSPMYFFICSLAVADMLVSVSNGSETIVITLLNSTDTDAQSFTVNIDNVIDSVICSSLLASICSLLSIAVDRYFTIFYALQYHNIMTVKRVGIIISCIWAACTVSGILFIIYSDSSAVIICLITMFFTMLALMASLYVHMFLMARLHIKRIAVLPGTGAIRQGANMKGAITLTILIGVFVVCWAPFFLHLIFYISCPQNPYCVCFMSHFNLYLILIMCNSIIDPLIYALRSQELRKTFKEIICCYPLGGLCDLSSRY
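System: U2OS cells stably expressing human melanocortin 4 receptor (MC4R). Reagent: Melanotan II challenge after compound preincubation. Doses: 6.5 µM. Times: 30-min compound, 1-h challenge, 1-h detection, room temperature. Measured by: TR-FRET with Eu-cAMP and labeled anti-cAMP, 671 nm. Replicates: singlicate.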
SMARCA2 act = SMARCA2 (BRM) function activators, primary screen, cell-based, luminescence, high throughput. 1% of 370,000 active. activation, % at 9.1 µM. MG213 cells, MMTV-luciferase reporter, dexamethasone, overnight; in the data active means activation above about 7.8%
MC4R ag barr = MC4R agonists recruiting beta-arrestin, primary screen, cell-based, luminescence, agonist arm of biased-ligand search. 0.98% of 360,000 active. activation, % at 8.9 µM. Melanocortin receptor 4 (Homo sapiens), P32245. AID 540308, 2011. U2OS MC4R beta-arrestin complementation; percent of melanotan II response, DMSO zero;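 active means activation above a per-plate cutoff, the mean activation of sample wells on that plate plus 3 SD, cut at about 8% in these data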
SMARCA2 conf = SMARCA2 (BRM) function activators, confirmation, cell-based, luminescence, triplicate | shares compounds with SMARCA2 act | MG213 cells, MMTV-luciferase with dexamethasone, overnight; MG213 cells expressing E1A, Rb sequestered; DMSO wells 0%, reference activator 100% | activation, % at 9.1 µM | 30% of 3,500 active;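 active means activation above its plate's cutoff, the mean activation of tested wells plus 3 SD, cut at about 7.9% in these data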
GAL4-VP16 Luc = GAL4-VP16 luciferase reporter activation, counter-screen for SMARCA2 (BRM) activator project, cell-based, pG5luc, luminescence, high throughput; shares compounds with SMARCA2 act; HEK293 GAL4-VP16 pG5luc reporter; scaled: DMSO wells 0%, SAHA wells 100%; activation, % at 9.1 µM; 41% of 3,500 active; AID 686939, 2013;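 active means activation above the solvent-only control well mean plus 3 SD, averaged across control plates, cut at about 5.2% in these data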
Numbers stand for hits; 0 = inactive; - = no result given.

SMILES	MPTP block	ATG4B inhibitor	MC4R antagonist	SMARCA2 act	MC4R ag barr	SMARCA2 conf	GAL4-VP16 Luc
C=CCOC(=O)c1sc(NC(=O)c2ccco2)nc1C	0	0	0	8.0	0	18.5	6.7
O=S1(=O)c2ccc(Br)cc2OCCC2CCCCN21 (stereo unspecified)	-	-	-	0	-	-	-
CCCCOC(=O)Nc1ccc(N2CCOCC2)cc1	0	0	0	10	0	9.8	5.7
Cc1ccc(-n2c(SCc3nc4ccccc4[nH]3)nnc2-c2ccccn2)cc1	-	-	-	0	-	-	-
O=C1CCCC2=C1C(c1ccc(Br)cc1)c1c([nH]c(=S)[nH]c1=O)N2 (stereo unspecified)	0	0	0	0	0	-	-
Cc1nn(-c2ccccc2)c(Cl)c1/C=C1\SC(=S)N(CCCCCC(=O)O)C1=O	0	0	0	0	0	-	-
COc1ccccc1/C=C/C(=O)Nc1ccc2c(c1)CCC2	0	0	0	8.9	0	0	14
O=C1N/C(=C/c2ccc(N3CCOCC3)o2)C(=O)N1c1ccccc1	0	0	0	14	0	0	0
O=C(Nc1nc2ccc(F)cc2s1)C1CCCO1 (stereo unspecified)	0	0	0	10	0	12	5.5
COCC1CCN(Cc2nc(-c3cccs3)no2)C1 (stereo unspecified)	0	0	0	13	0	0	6.0
COC(=O)C1CN(CCc2ccccc2)CCS(=O)(=O)N1Cc1ccc(C)cc1 (stereo unspecified)	-	-	-	0	-	-	-
Cc1cc(C)c2c(N)c3cccc(C)c3nc2n1	0	0	0	28	0	347	6.1
Cc1ccc(-c2cc(-c3nnc(SCC(=O)Nc4nccs4)n3N)[nH]n2)cc1	-	-	-	0	-	-	-
COC(=O)c1cn(-c2ccc3c(c2)[C@@]2(CC(=O)N(C)C2c2ccccc2)C(=O)N3CC(C)C)nn1 (stereo partly specified)	-	-	-	0	-	-	-
COc1ccc(C(=O)NC2CC2)cc1OC1CCN(Cc2cc(C)c(C)cc2C)CC1	0	0	0	9.1	0	0	0
Cc1cc(F)ccc1-c1cc(C(=O)NCC2CCCCC2)[nH]n1	0	-	0	8.6	0	0	0
O=C(Cn1nnc(-c2ccccc2)n1)N1CCCCC1	0	0	0	0	0	-	-
COc1cc(NC(=O)c2cc3ccccc3cc2O)c(OC)cc1Cl	0	0	0	0	0	-	-
O=[N+]([O-])c1ccc(CN2[C@H](COCc3ccccc3)C=CS2(=O)=O)cc1	-	-	-	0	-	-	-
Cc1occc1C(=O)N/N=C/c1ccccc1[N+](=O)[O-]	0	0	0	8.2	0	0	9.0
O=S(=O)(c1ccccc1)N1CCN(Cc2cccc(Cl)c2)CC1	0	0	0	0	0	-	-
O=C(NCc1cccnc1)Nc1ccc(Cl)cc1	0	0	0	0	0	-	-
Cc1ccccc1OCC(=O)OCC(=O)Nc1cc(S(=O)(=O)N2CCCCC2)ccc1Cl	0	0	0	0	0	-	-
Cc1nnc(SCc2nnc(-c3cccs3)o2)n1Cc1ccccc1	0	0	0	0	0	-	-
O=C(Nc1nc2c(F)cc(F)cc2s1)c1ccccn1	0	0	0	11.4	0	0	19.6
CC(=O)Nc1c(C(=O)O)oc2ccccc12	0	0	0	8.1	0	0	0
